A word on the Ki: it is the dissociation constant of the complex between target and ligand, obtained from inhibition or displacement. A low value points to tighter binding. The IC50 is the point on the concentration scale where inhibition reaches its midpoint. High values mean weaker potency in that assay, low ones greater potency in that assay. By bioavailability is commonly meant the share of a dose that reaches the circulation, judged against a reference dose that is usually intravenous. A high value points to much systemic uptake. For orientation: clearance means a measure of how efficiently the substance is removed, as volume per time. Read a low clearance as inefficient removal.

The target of series [1] is 72 kDa type IV collagenase (Homo sapiens, UniProt P08253). Nature of the series: Affinity for Matrix metalloprotease-2 (MMP-2).
A further series has as its target T1, Interstitial collagenase (Homo sapiens, UniProt P03956).
T1 sequence (P03956 whole entry): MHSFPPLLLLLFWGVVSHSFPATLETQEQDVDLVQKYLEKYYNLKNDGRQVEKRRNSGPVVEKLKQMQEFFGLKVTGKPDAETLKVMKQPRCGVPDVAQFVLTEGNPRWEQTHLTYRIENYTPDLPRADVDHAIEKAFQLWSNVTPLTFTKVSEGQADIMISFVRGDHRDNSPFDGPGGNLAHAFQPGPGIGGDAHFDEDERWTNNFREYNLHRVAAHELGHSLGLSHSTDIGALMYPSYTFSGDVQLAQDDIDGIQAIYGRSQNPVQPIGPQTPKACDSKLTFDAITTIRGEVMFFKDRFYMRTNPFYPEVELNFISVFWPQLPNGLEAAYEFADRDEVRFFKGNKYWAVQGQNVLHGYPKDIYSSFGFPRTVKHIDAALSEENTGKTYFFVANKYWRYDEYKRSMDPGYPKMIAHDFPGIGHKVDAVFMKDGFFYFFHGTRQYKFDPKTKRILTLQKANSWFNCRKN
Nature of the series: Affinity towards Matrix metalloprotease-1 (MMP-1).

The target of series [2] is T2, Disintegrin and metalloproteinase domain-containing protein 17 (Sus scrofa, UniProt O77636). Nature of the series: Inhibitory activity against porcine Tumor necrosis factor alpha converting enzyme.
Series [3] has as its target Matrix metalloproteinase-9 (Homo sapiens, UniProt P14780). The series can be described thus: Affinity towards Matrix metalloprotease-9 (MMP-9).
The target of series [4] is Disintegrin and metalloproteinase domain-containing protein 17 (Homo sapiens, UniProt P78536). The series can be described thus: Inhibition of Tumor necrosis factor alpha secretion in LPS-stimulated human whole blood assay. Format: functional, tissue-based.
The next series deals with T3, Matrilysin (Homo sapiens, UniProt P09237).
T3 sequence (P09237 whole entry): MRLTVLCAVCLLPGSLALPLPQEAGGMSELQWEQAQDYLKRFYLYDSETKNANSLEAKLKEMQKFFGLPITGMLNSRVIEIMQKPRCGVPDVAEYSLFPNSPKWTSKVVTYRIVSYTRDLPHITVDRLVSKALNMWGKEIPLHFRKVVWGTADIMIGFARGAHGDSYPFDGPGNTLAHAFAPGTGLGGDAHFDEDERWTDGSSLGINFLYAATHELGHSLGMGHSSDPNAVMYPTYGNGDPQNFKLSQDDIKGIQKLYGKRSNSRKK
The series can be described thus: Affinity for Matrix metalloprotease-7 (MMP-7).

Series [5] is described as follows: (§1) Bioavailability (dose 8 mg/kg p.o.). Format: ADME, organism-based. Particulars: rat, in vivo, po. An outline of the steps: (§2)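 Sprague Dawley rats and Beagle dogs were dosed in cassette fashion, iv at 4 mg/kg or orally at 8 mg/kg. Plasma samples were analysed by LC–MS–MS. The iv arm gave clearance, volume of distribution at steady state, terminal half-life and AUC. The oral arm gave tmax and bioavailability. Two animals were used per dosing group.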

For series [6], the target named is Matrix metalloproteinase-14 (Homo sapiens, UniProt P50281). Nature of the series: Affinity for Matrix metalloprotease-14 (MMP-14).
A further series deals with Stromelysin-1 (Homo sapiens, UniProt P08254). The series can be described thus: Affinity for Matrix metalloprotease-3 (MMP-3).
In series [7] the target is Matrix metalloproteinase-16 (Homo sapiens, UniProt P51512). The series can be described thus: Affinity for Matrix metalloprotease-16 (MMP-16).
Series [8] has as its target T2, Disintegrin and metalloproteinase domain-containing protein 17. Nature of the series: Affinity for Tumor necrosis factor alpha converting enzyme (TACE).
A further series has as its target Neutrophil collagenase (Homo sapiens, UniProt P22894). The series can be described thus: Affinity for Matrix metalloprotease-8 (MMP-8).
Series [9] is described as follows: (§3) The compound was administered intravenously at a dose of 4 mg/Kg for determination of volume of distribution at steady state. Format: ADME, organism-based, Canis lupus familiaris. Particulars: dog, in vivo, iv, read-out: Vss. The gist of the method: as §2
The nature of series [10]: as §1. Format: ADME, organism-based, Canis lupus familiaris. Particulars: dog, in vivo, po. An outline of the steps:
as §2

Series [11] can be described thus: (§4) The compound was administered intravenously at a dose of 4 mg/Kg for determination of systemic clearance. Format: ADME, organism-based, Canis lupus familiaris. The following applies: dog, in vivo, iv. An outline of the steps:
as §2

In another series the target is Collagenase 3 (Homo sapiens, UniProt P45452). Nature of the series: Affinity for Matrix metalloprotease-13 (MMP-13).
In series [12] the target is Matrix metalloproteinase-15 (Homo sapiens, UniProt P51511). The series can be described thus: Affinity for Matrix metalloprotease-15 (MMP-15).
The nature of series [13]: as §3. Format: ADME, organism-based. Particulars: rat, in vivo, iv, read-out: Vss. An outline of the steps:
as §2

Series [14] relates to Rattus norvegicus. The description is as §4. Format: functional, organism-based. An outline of the steps: as §2
In series [15] the test system is Rattus norvegicus. Nature of the series: (§5) The compound was administered intravenously at a dose of 4 mg/Kg for determination area under curve. Format: functional, organism-based. The gist of the method: as §2
Series [16] deals with Canis familiaris. The description is as §5. Format: functional, organism-based. The following applies: Canis lupus familiaris. An outline of the steps:
as §2

Series [17] deals with Rattus norvegicus. The series can be described thus: (§6) The compound was administered orally at a dose of 8 mg/Kg for determination of t max. Format: functional, organism-based. An outline of the steps:
as §2

Series [18] concerns Canis familiaris. The description is as §6. Format: functional, organism-based. Particulars: Canis lupus familiaris. An outline of the steps:
as §2

Series [19] concerns Rattus norvegicus. Nature of the series: (§7) The compound was administered intravenously at a dose of 4 mg/Kg for determination of terminal half life. Format: functional, organism-based. An outline of the steps: (§8)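 Cassette dosing in Sprague Dawley rats and Beagle dogs, given intravenously at 4 mg/kg. Plasma samples were analysed by LC–MS–MS, and terminal half-life was derived from the plasma profile. Two animals per dosing group.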

The subject of series [20] is Canis familiaris. Described as §7. Format: functional, organism-based. The following applies: Canis lupus familiaris. The gist of the method:
as §8

Matrix metalloproteinase-9, sequence (P14780 whole entry, the tested form may be a part): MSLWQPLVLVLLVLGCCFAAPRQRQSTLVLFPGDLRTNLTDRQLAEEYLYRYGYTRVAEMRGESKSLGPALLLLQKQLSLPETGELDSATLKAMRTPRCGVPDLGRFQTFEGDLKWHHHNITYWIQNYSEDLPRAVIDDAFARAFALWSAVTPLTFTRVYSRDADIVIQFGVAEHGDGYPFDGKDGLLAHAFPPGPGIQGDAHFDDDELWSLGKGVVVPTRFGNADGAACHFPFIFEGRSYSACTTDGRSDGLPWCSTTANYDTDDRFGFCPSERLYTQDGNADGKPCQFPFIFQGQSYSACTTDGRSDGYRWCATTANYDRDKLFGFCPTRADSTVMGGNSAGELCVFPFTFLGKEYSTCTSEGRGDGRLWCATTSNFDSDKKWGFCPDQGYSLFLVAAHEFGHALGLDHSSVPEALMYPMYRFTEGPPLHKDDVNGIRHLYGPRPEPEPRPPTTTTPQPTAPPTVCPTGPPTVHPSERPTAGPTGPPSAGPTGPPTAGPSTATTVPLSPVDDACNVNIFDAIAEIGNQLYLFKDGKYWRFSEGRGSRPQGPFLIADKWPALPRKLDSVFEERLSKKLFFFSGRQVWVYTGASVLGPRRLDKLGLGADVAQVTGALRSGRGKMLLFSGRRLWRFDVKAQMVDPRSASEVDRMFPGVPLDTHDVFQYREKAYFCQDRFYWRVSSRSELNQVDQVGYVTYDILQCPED
72 kDa type IV collagenase, sequence (P08253 whole entry): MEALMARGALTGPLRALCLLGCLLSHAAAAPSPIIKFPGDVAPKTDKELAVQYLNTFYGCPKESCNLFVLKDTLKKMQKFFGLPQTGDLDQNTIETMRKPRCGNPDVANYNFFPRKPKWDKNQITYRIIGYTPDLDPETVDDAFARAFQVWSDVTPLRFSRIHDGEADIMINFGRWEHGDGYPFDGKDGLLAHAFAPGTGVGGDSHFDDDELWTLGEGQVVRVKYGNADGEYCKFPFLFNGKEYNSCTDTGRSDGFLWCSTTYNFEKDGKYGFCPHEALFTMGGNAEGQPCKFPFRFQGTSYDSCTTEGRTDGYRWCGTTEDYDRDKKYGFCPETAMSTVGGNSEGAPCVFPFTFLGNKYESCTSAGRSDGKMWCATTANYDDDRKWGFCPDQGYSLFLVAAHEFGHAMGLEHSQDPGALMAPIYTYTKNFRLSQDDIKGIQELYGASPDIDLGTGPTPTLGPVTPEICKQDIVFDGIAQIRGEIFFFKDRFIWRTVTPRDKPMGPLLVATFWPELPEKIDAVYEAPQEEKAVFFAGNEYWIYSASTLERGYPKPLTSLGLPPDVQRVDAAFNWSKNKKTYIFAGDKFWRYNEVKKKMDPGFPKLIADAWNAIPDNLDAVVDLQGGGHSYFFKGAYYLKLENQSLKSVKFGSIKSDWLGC
Disintegrin and metalloproteinase domain-containing protein 17 (Homo sapiens, UniProt P78536), sequence (P78536 whole entry, the tested form may be a part): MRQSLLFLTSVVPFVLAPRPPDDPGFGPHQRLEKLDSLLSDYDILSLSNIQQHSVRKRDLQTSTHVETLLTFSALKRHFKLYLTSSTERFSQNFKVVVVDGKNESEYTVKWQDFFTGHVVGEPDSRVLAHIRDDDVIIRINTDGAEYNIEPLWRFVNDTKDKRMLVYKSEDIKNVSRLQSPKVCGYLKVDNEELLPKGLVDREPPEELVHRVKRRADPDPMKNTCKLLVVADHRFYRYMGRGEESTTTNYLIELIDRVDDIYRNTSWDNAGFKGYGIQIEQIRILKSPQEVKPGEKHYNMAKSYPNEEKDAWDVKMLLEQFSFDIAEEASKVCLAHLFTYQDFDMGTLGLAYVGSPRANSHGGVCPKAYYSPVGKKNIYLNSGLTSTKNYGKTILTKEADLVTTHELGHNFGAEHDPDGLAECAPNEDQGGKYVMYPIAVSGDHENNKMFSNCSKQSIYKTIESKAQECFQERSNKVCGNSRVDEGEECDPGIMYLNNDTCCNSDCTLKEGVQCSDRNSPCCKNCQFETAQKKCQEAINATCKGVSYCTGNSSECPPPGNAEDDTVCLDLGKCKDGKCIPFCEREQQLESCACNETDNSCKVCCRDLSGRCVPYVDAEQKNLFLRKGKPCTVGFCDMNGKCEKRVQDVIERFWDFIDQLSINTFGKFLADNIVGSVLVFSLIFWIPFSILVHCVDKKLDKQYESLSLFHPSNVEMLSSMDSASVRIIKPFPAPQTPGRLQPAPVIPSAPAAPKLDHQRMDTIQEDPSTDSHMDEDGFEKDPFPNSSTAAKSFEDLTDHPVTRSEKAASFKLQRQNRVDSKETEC
T2 sequence (O77636 whole entry, the tested form may be a part): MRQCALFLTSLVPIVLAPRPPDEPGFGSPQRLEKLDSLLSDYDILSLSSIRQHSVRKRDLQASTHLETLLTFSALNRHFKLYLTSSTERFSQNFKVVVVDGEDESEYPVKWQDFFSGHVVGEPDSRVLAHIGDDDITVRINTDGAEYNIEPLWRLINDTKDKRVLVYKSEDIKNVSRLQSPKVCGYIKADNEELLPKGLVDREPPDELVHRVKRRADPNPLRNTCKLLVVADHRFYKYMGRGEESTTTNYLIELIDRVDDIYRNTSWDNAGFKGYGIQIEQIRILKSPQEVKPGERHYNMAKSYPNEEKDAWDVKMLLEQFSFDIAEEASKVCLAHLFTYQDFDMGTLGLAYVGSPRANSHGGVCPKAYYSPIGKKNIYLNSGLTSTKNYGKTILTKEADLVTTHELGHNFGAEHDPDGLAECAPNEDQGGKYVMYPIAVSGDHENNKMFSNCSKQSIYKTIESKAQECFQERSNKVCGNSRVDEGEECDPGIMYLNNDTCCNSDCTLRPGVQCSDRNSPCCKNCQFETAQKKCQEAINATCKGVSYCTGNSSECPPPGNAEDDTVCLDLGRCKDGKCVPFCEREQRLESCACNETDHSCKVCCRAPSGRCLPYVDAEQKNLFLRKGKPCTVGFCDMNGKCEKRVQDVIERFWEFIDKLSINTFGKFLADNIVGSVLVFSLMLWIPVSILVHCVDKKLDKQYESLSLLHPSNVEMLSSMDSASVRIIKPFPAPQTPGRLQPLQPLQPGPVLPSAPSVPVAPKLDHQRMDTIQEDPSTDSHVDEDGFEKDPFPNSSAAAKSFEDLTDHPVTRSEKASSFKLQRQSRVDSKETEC
Matrix metalloproteinase-16, sequence (P51512 whole entry, the tested form may be a part): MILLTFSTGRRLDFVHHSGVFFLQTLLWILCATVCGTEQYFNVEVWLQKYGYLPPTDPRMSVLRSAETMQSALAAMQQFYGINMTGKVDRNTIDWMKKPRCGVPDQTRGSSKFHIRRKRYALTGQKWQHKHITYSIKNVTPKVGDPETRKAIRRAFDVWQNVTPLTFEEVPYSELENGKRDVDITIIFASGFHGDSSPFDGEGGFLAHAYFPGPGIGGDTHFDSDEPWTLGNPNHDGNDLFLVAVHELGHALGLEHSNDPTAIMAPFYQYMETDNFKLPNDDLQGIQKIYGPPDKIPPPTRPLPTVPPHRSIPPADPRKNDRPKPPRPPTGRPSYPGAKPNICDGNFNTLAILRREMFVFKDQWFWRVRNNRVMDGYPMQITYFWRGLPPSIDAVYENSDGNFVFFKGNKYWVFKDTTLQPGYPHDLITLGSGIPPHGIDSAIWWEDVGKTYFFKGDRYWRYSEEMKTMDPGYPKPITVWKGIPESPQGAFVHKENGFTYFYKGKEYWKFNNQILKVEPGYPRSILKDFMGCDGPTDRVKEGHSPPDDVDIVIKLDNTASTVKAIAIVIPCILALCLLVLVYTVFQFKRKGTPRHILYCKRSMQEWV
Stromelysin-1, sequence (P08254 whole entry): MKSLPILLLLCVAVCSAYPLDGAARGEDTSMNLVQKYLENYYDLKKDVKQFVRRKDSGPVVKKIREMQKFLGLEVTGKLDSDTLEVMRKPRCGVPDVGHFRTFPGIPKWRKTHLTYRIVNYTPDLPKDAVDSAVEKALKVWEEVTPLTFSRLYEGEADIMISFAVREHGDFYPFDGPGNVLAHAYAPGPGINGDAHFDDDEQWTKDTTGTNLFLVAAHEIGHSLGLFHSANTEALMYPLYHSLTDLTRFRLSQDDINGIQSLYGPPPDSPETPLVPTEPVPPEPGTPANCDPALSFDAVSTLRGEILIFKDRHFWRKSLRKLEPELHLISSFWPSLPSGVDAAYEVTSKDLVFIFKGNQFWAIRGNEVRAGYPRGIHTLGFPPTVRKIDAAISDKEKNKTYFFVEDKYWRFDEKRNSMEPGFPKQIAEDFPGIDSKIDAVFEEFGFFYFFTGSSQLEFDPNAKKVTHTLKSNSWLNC
Matrix metalloproteinase-15, sequence (P51511 whole entry): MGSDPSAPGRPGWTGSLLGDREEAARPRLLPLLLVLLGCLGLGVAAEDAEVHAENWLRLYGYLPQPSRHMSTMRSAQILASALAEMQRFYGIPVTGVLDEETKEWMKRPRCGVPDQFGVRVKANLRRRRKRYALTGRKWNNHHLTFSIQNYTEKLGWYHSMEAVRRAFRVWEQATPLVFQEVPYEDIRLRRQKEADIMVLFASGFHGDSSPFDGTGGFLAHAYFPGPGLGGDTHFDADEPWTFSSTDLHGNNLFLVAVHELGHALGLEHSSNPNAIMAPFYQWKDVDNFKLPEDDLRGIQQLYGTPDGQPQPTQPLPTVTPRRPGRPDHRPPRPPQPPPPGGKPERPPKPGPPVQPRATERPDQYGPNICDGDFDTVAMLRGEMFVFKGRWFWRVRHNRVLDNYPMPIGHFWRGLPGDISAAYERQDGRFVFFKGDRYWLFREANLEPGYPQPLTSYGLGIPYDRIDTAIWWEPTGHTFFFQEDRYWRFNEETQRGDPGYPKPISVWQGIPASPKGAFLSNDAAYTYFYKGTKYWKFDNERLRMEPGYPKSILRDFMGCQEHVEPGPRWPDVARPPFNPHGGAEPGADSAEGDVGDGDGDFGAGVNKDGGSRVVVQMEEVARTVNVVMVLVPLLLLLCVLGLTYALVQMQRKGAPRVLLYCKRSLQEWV

`C[C@H](C(=O)NO)N1CC[C@@](C)(c2ccc(OCc3ccccc3[N+](=O)[O-])cc2)C1=O`: the Ki was 35 nM in [1], > 5000 nM on Interstitial collagenase and 66 nM in [3]. The compound further showed an IC50 in [2] of 4 nM.

For the compound `Cc1cncc(C)c1COc1ccc([C@]2(C)CCN([C@H](C)C(=O)NO)C2=O)cc1` (stereo in doubt; 5q), the IC50 in series [4] stood at 6600 nM; in series [2], 3 nM.

Turning to `Cc1cc(C)cc(COc2ccc([C@]3(C)CCN([C@H](C)C(=O)NO)C3=O)cc2)c1`, the inhibitory constant (Ki) came to 5810 nM in series [1], 4750 nM on Interstitial collagenase and 1630 nM in series [3]. Also, in series [2], inhibition was half-maximal at 4 nM (IC50).

As to `C[C@H](C(=O)NO)N1CC[C@@](C)(c2ccc(OC(C)(C)C)cc2)C1=O`, in series [2], the IC50 is > 10000 nM.

Consider `Cc1cncc(C)c1COc1ccc([C@]2(C)CCN([C@H](C)C(=O)NO)C2=O)cc1` (stereo in doubt; 5p), for which the half-inhibitory concentration (IC50) in [4] turned out to be 8100 nM; in [2], 16 nM.

Consider `Cc1cc(COc2ccc([C@]3(C)CCN([C@H](C)C(=O)NO)C3=O)cc2)c2ccccc2n1` (stereo in doubt) [listing 1 of 2 here], for which the Ki at Matrilysin worked out at 259 nM; in series [6], 15900 nM; on Stromelysin-1, 141 nM; in [7] it was 1600 nM; in series [1], 2050 nM; in series [8], 0.56 nM. Also, the Ki was 257 nM at Neutrophil collagenase; 30000 nM on Interstitial collagenase; 1420 nM on Collagenase 3; 4000 nM in [12]; 10300 nM in [3]. Besides, the bioavailability was found to be 41% in series [5] and 32% in series [10]. For the same compound, the Vd in [9] worked out at 0.93 L/kg; in series [13], 2 L/kg. This compound showed a clearance in series [11] of 15.7 mL/min/kg.

With `C[C@H](C(=O)NO)N1CC[C@@](C)(c2ccc(OCc3cccc([N+](=O)[O-])c3)cc2)C1=O`, the inhibition constant Ki in [1] is 38 nM; at Interstitial collagenase, > 5000 nM; in [3], 39 nM. In series [2], this compound returned a half-maximal inhibitory concentration (IC50) of 6 nM.

Regarding `C[C@H](C(=O)NO)N1CC[C@@](C)(c2ccc(OCc3ccncc3)cc2)C1=O`, the concentration for half-maximal inhibition (IC50) in series [4] is 5900 nM; in [2] it was 21 nM.

In the series with Rattus norvegicus [14], `Cc1cc(COc2ccc([C@]3(C)CCN([C@H](C)C(=O)NO)C3=O)cc2)c2ccccc2n1` (stereo in doubt) [listing 2 of 2 here] gave a CL (mL.min-1.kg-1) of 35. The AUC in the series on Rattus norvegicus [15] was found to be 1810 ng·h/mL; in the series with Canis familiaris [16], 4430 ng·h/mL. The Tmax with Rattus norvegicus [17] and with Canis familiaris [18] was 0.38 h throughout. In addition, the T1/2 in the series on Rattus norvegicus [19] stood at 11.8 h; with Canis familiaris [20], 7.1 h.

As to `C[C@H](C(=O)NO)N1CC[C@@](C)(c2ccc(OCc3ccc([N+](=O)[O-])cc3)cc2)C1=O`, the Ki in series [1] is 11 nM; at Interstitial collagenase it was > 5000 nM; in [3], 40 nM. The compound further had an IC50 in series [2] of 6 nM.

As for `C[C@H](C(=O)NO)N1CC[C@@](C)(c2ccc(Oc3ccccc3)cc2)C1=O`, the results for the inhibitory constant (Ki) (in [1]; on Interstitial collagenase; in series [3]) were < 2.8 nM, 143 nM and < 2.1 nM, respectively. This compound had an IC50 in series [2] of 185 nM.

Regarding `C[C@H](C(=O)NO)N1CC[C@@](C)(c2ccc(OCc3ccccc3)cc2)C1=O`, the Ki in [1] was 19 nM; on Interstitial collagenase, > 5000 nM; in series [3], 29 nM. Also, in series [2], the half-inhibitory concentration (IC50) amounted to 4 nM.

Consider `COc1ccc([C@]2(C)CCN([C@H](C)C(=O)NO)C2=O)cc1`, for which the Ki in series [1] turned out to be 4.8 nM; at Interstitial collagenase, 92 nM; in [3], 9 nM. It took 887 nM to reach half-maximal inhibition in series [2] (IC50).

With `CC(C)Cc1ccc([C@]2(C)CCN([C@H](C)C(=O)NO)C2=O)cc1`, the results for the Ki (in [1]; on Interstitial collagenase; in series [3]) were 701 nM, 4000 nM and 586 nM, respectively. Besides, inhibition in series [2] was half-maximal at 1000 nM (IC50).

For `C[C@H](C(=O)NO)N1CC[C@@](C)(c2ccc(OCc3cc(C(F)(F)F)cc(C(F)(F)F)c3)cc2)C1=O`, the Ki was > 3000 nM in [1], > 5000 nM at Interstitial collagenase and > 2000 nM in [3]. For the same compound, the IC50 in series [2] came out at 2 nM.

Consider `COc1cc(COc2ccc([C@]3(C)CCN([C@H](C)C(=O)NO)C3=O)cc2)cc(OC)c1`, for which the inhibition constant (Ki) in series [1] is > 3000 nM; on Interstitial collagenase it was > 5000 nM; in series [3] it was > 2000 nM. The IC50 in [2] turned out to be 7 nM.

For the compound `C[C@H](C(=O)NO)N1CC[C@@](C)(c2ccc(OCc3ccnc4ccccc34)cc2)C1=O`, the concentration for half-maximal inhibition (IC50) in series [4] stood at 2250 nM; in series [2] it was 1.8 nM.

For `C[C@H](C(=O)NO)N1CC[C@@](C)(c2ccc(-c3ccccc3)cc2)C1=O`, the Ki came to 82 nM in [1], 2290 nM on Interstitial collagenase and 35 nM in [3]. This compound also displayed a concentration for half-maximal inhibition (IC50) in series [2] of 13000 nM.

Turning to `Cc1cc(COc2ccc([C@]3(C)CCN([C@H](C)C(=O)NO)C3=O)cc2)c2ccccc2n1` (stereo in doubt; 5s), in [2], the IC50 came to 1 nM. That is a single-digit nanomolar value.

With `C[C@H](C(=O)NO)N1CC[C@@](C)(c2ccccc2)C1=O`, the Ki is 108 nM in [1], 221 nM on Interstitial collagenase and 242 nM in [3]. In [2], this compound came in with an IC50 of 2200 nM.

As to `C=CCOc1ccc([C@]2(C)CCN([C@H](C)C(=O)NO)C2=O)cc1`, the figures for the Ki (in series [1]; at Interstitial collagenase; in [3]) were 14 nM, 335 nM and 11 nM, respectively. The compound further displayed a half-inhibitory concentration (IC50) in [2] of 97 nM.
